Measured values published in ChEMBL document CHEMBL1154353, “Stereoselective behavior of the functional diltiazem analogue 1-[(4-chlorophenyl)sulfonyl]-2-(2-thienyl)pyrrolidine, a new L-type calcium channel blocker” (J Med Chem, 2009).

Tests used:
Aorta [1] = assay: Vasorelaxant activity in 80 mM K+-depolarized guinea pig thoracic aortic strip assessed as inhibition of calcium-induced contraction; format: functional, tissue-based; details: Cavia porcellus
Method in brief: (§1)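 Helicoidal guinea pig aortic strips in PSS at 35 °C, contracted with 80 mM KCl (equimolar substitution for Na+), plateau reached in about 45 min. Cumulative concentrations 0.1-500 μM in DMSO vehicle. Reported as % inhibition of contraction. IC50 by Probit analysis from log concentration-response curves (n = 6-8), not calculated when maximum effect was <50%.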

[2] = Negative inotropic activity in guinea pig left atrium assessed as decrease in atrial tension; format: functional, tissue-based; details: Cavia porcellus, Cardiac atrium
Method in brief: (§2)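 Isolated guinea pig left atria paced at 1 Hz (0.6-0.8 ms pulses, about 50% threshold voltage) in PSS at 35 °C, pH 7.4, gassed 95% O2-5% CO2. Isometric tension recorded after 45-60 min stabilization. Cumulative concentrations 0.1-100 μM, DMSO ≤0.3%. Reported as % decrease in developed tension vs control (n = 4-6). EC50 by Probit analysis (n = 6-8), not calculated when maximum effect was <50%.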

[3] = target: T1, Voltage-gated L-type calcium channel (Rattus norvegicus, UniProt P22002+Q02485+P27732); assay: Blockade of L-type calcium channel in Wistar rat tail artery smooth muscle cells assessed as inhibition of peak L-type barium current by whole cell patch clamp method
Ileum [4] = assay: Muscle relaxant activity in 80 mM K+-depolarized guinea pig ileum longitudinal smooth muscle assessed as inhibition of calcium-induced contraction; format: functional, tissue-based; details: Cavia porcellus
Method in brief: (§3)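 Guinea pig ileum longitudinal smooth muscle, 2 cm segments under 300-400 mg resting tension. Isometric recording in PSS, washed every 20 min for 1 h, then depolarized with 80 mM K+. Compounds added cumulatively in DMSO. Reported as % inhibition of calcium-induced contraction. IC50 from log concentration-response curves by Probit analysis.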

Aorta [5] = assay: Vasorelaxant activity in 80 mM K+-depolarized guinea pig thoracic aortic strip assessed as inhibition of calcium-induced contraction at 100 uM; format: functional, Cavia porcellus; method in brief: as §1
[6] = Negative inotropic activity in guinea pig left atrium assessed as decrease in atrial tension at 10 uM relative to control; format: functional, Cavia porcellus, Cardiac atrium; design: scale not given: the % may be the effect or the level left; method in brief: as §2
Ileum [7] = assay: Muscle relaxant activity in 80 mM K+-depolarized guinea pig ileum longitudinal smooth muscle assessed as inhibition of calcium-induced contraction at 5 uM; format: functional, Cavia porcellus; method in brief: as §3
[8] = Negative chronotropic activity in guinea pig right atrium assessed as decrease in atrial rate at 50 uM relative to control; format: functional, Cavia porcellus, Cardiac atrium; design: scale not given: the % may be the effect or the level left
Method in brief: (§4)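 Spontaneously beating guinea pig right atria in PSS at 35 °C, pH 7.4, 95% O2-5% CO2, pretreatment rate 170-195 beats/min. Cumulative concentrations 0.1-100 μM, each added at steady state, DMSO ≤0.3%. Reported as % decrease in atrial rate vs control, n = 6-8.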

[9] = Negative chronotropic activity in guinea pig right atrium assessed as decrease in atrial rate at 100 uM relative to control; format: functional, Cavia porcellus, Cardiac atrium; design: scale not given: the % may be the effect or the level left; method in brief: as §4
Ileum [10] = assay: Muscle relaxant activity in 80 mM K+-depolarized guinea pig ileum longitudinal smooth muscle assessed as inhibition of calcium-induced contraction at 10 uM; format: functional, Cavia porcellus; method in brief: as §3
[11] = Negative inotropic activity in guinea pig left atrium assessed as decrease in atrial tension at 100 uM relative to control; format: functional, Cavia porcellus, Cardiac atrium; design: scale not given: the % may be the effect or the level left; method in brief: as §2
[12] = Ratio of diltiazem EC50 to compound EC50 for negative inotropic activity in guinea pig left atrium; format: functional, Cavia porcellus, Cardiac atrium
[13] = target: T1, Voltage-gated L-type calcium channel; assay: Displacement of [3H]diltiazem from […] binding site of L-type calcium channel in Wistar rat cardiomyocytes by liquid scintillation counting; format: cell-based
Method in brief: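 Thawed rat cardiomyocytes (200 μg), isolated by collagenase/dispase perfusion and pooled from at least two animals. Incubated with 5 nM [3H]diltiazem and unlabeled ligand (0.1 nM to 100 μM) in 50 mM Tris pH 7.4, 25 °C, 90 min. Reaction stopped by filtration through PEI-soaked GF/B filters, then scintillation counting. Nonspecific binding defined with 100 μM diltiazem. Run in triplicate; sigmoidal fit of % specific binding.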

Aorta [14] = assay: Ratio of compound IC50 to diltiazem IC50 for vasorelaxant activity in 80 mM K+-depolarized guinea pig thoracic aortic strip; format: functional, Cavia porcellus

| IC50 (Aorta [1]) [nM] | EC50 [2] [nM] | IC50 [3] [nM] | IC50 (Ileum [4]) [nM] | inhibition (INH) [13] | inhibition (INH) ([3]; rat) | Compound | inhibition (INH) (Aorta [5]) [%] | Activity [6] [%] | inhibition (INH) (Ileum [7]) [%] | Activity [8] [%] | Activity [9] [%] | inhibition (INH) (Ileum [10]) [%] | Activity [11] [%] | Ratio EC50 [12] | Ratio IC50 (Aorta [14]) |
| --- | --- | --- | --- | --- | --- | --- | --- | --- | --- | --- | --- | --- | --- | --- | --- |
| 5160 | 450 | 22200 | 2060 | – | – | O=S(=O)(c1ccc(Cl)cc1)N1CCC[C@H]1c1cccs1 | 83 | 96 | 69 | 7 | – | – | – | – | – |
| – | 230 | 27100 | 1070 | – | – | O=S(=O)(c1ccc(Cl)cc1)N1CCC[C@@H]1c1cccs1 | 24 | – | 94 | 10 | – | – | 98 | – | – |
| – | – | – | 14800 | – | – | CSC1=NCCCN1S(=O)(=O)c1ccc(Cl)cc1 | 57 | – | – | – | 5 | 83 | – | – | 9.7 |
| – | – | 23500 | 1180 | – | Dose-dependent effect | O=S(=O)(c1ccc(Cl)cc1)N1CCCC1c1cccs1 (racemic) | 74 | – | 90 | 4 | 4 | 90 | – | 2.5 | 2.2 |

The remaining lines, values behind:

| Compound | IC50 (Aorta [1]) [nM] | EC50 [2] [nM] | IC50 [3] [nM] | IC50 (Ileum [4]) [nM] | inhibition (INH) [13] | inhibition (INH) ([3]; rat) | inhibition (INH) (Aorta [5]) [%] | Activity [6] [%] | inhibition (INH) (Ileum [7]) [%] | Activity [8] [%] | Activity [9] [%] | inhibition (INH) (Ileum [10]) [%] | Activity [11] [%] | Ratio EC50 [12] | Ratio IC50 (Aorta [14]) |
| --- | --- | --- | --- | --- | --- | --- | --- | --- | --- | --- | --- | --- | --- | --- | --- |
| CCO[C@@]1(c2ccc(Br)cc2)SC=C(C)n2c1noc2=O | – | 70 | – | – | – | – | 11 | – | – | – | 16 | 3 | – | – | – |
| C=CCN(c1ccccc1)S(=O)(=O)c1ccc(Cl)cc1 | 17700 | – | – | 4320 | Dose-dependent effect | – | 54 | – | – | – | 5 | 83 | – | 2.5 | 6.8 |
| COc1ccc([C@@H]2Sc3ccccc3N(CCN(C)C)C(=O)[C@@H]2OC(C)=O)cc1 [DILTIAZEM] | 2600 | 790 | – | – | – | – | 88 | – | – | – | – | 98 | – | – | – |
